Data on 14 compounds can be found in ChEMBL document CHEMBL1221407, “Anthraquinone, cyclopentanone, and naphthoquinone derivatives from the sea fan-derived fungi Fusarium spp. PSU-F14 and PSU-F135” (J Nat Prod, 2010).

In assay [1] the test system is Vero. Kind of assay: Cytotoxicity against african green monkey Vero cells. The format is cell-based, Chlorocebus sabaeus. Summed up:
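Vero cells (African green monkey kidney fibroblasts), noncancerous; run in triplicate by the method of Hunt and co-workers.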

In assay [2] the test system is Mycobacterium tuberculosis. Kind of assay: Antimycobacterial activity against Mycobacterium tuberculosis H37Ra by green fluorescent protein-based fluorescent assay. The assay is classed as functional.
For assay [3], the system named is MCF7. Kind of assay: Cytotoxicity against human MCF7 cells. The format is functional, cell-based. Summed up: (§1)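 KB (oral human carcinoma) and MCF-7 (human breast cancer) cells; resazurin microplate assay.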
Assay [4] has as its system Plasmodium falciparum. As to the kind of experiment: Antimalarial activity against multidrug-resistant Plasmodium falciparum K1 by microculture radioisotope technique. The assay is classed as functional, organism-based.
Assay [5] concerns KB. Kind of assay: Cytotoxicity against human KB cells. The assay is classed as functional, cell-based. Summed up:
as §1

The subject of assay [6] is Nannizzia gypsea. As to the kind of experiment: Antimicrobial activity against Microsporum gypseum by colorimetric broth microdilution test. The assay is classed as functional. Summed up: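 Colorimetric broth microdilution run to CLSI M38-A (broth dilution method for filamentous fungi) and Drummond and Waigh.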
(In broth dilution the organism is exposed to a series of concentrations in liquid medium.)

The test system of assay [7] is Cryptococcus neoformans. As to the kind of experiment: Antimicrobial activity against Cryptococcus neoformans by colorimetric broth microdilution test. The format is functional. Summed up: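 Colorimetric broth microdilution run to CLSI M27-A2 (reference broth dilution method for yeasts) and Drummond and Waigh.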
Where [8] appears, read: Chlorocebus sabaeus, Vero, read-out: IC50.
Setting [9] is: Homo sapiens, KB, read-out: IC50.
Setting [10] is: Plasmodium falciparum, K1, read-out: IC50.

Structures are written as SMILES. In brackets after ≈: the same amount, converted by molar mass. Activity calls are given as the source filed them. No cut-off for these calls is given here. A value given as a limit tells only on which side of the number the result lay.

Usually IC50 stands for the concentration needed to halve the response being measured. As usually defined, the MIC is the lowest concentration that inhibits growth of the organism.

Turning to `COc1cc(O)c2c(c1O)[C@H](O)[C@H]1C[C@](C)(O)[C@H](O)C[C@@H]1C2=O`, the IC50 in assay [1] (setting [8]) is 57 µM; in assay [3], 15 µM; in assay [4], “Not Active”; in assay [5] (setting [9]), 19 µM. Also, in assay [2], the MIC entry is “inactive”.

`COc1cc(O)c2c(c1O)[C@H](O)[C@H]1C[C@](C)(O)[C@H](O)[C@@H](O)[C@@H]1C2=O` [9ALPHA-HYDROXYHALOROSELLINIA A]: the 50% inhibitory concentration (IC50) amounted to 54 µM in assay [1] (setting [8]), 6.2 µM in assay [3], 25 µM in assay [4] (setting [10]) and 49 µM in assay [5] (setting [9]). In addition, in assay [2], the minimal inhibitory concentration (MIC) was determined as 39 µM (≈ 13.3 µg/mL).

Regarding `COC1=CC(=O)c2c(O)c3c(c(O)c2C1=O)C=C(C)OC3` [ANHYDROFUSARUBIN], the IC50 was 58 µM in assay [1] (setting [8]), 0.9 µM in assay [3], 14 µM in assay [4] (setting [10]) and 2 µM in assay [5] (setting [9]). In assay [2], this compound displayed a minimum inhibitory concentration (MIC) of 87 µM (≈ 25.1 µg/mL).

On to `C[C@H]1[C@@H](O)O[C@@H]2O[C@@]3(C)CC[C@H]4[C@H](C)CC[C@@H]1[C@@]24OO3` [ARTENIMOL], for which, in assay [4] (setting [10]), the IC50 was 0.004 µM.

Consider `COc1cc(O)c2c(c1O)C(=O)c1cc(C)ccc1C2=O` [AUSTROCORTIRUBIN], for which the 50% inhibitory concentration (IC50) entry in assay [1] (vero) is “Not Active”; in assay [3], 6.3 µM; in assay [4] it was “Not Active”; in assay [5] (kb), “Not Active”. Further, in assay [2], the MIC result is “inactive”.

With `COC1=CC(=O)c2c(O)c3c(c(O)c2C1=O)C[C@](C)(O)[C@H](O)[C@H]3O` [BOSTRYCIN], the 50% inhibitory concentration (IC50) in assay [1] (setting [8]) is 4.2 µM; in assay [3], 2.7 µM; in assay [4] (setting [10]) it was 9.8 µM; in assay [5] (setting [9]) it was 0.9 µM. The MIC entry in assay [2] was “inactive”.

Regarding `COc1cccc2c1C(=O)c1c(O)c3c(c(O)c1C2=O)C[C@@](O)(C(=O)CO)C[C@@H]3O[C@H]1C[C@H](N)[C@H](O)[C@H](C)O1` [DOXORUBICIN], the IC50 in assay [3] worked out at 2.18 µM; in assay [5] (setting [9]) it was 0.33 µM.

In the case of `Cc1c2ccncc2c(C)c2c1[nH]c1ccccc12` [ELLIPTECINE], the IC50 in assay [1] (setting [8]) is 4.47 µM; in assay [5] (setting [9]) it was 1.1 µM.

Consider `COc1cc(O)c2c(c1O)[C@@H](O)[C@@H](CC(C)=O)[C@@H](CO)C2=O` [FUSARNAPHTHOQUINONE A], for which the 50% inhibitory concentration (IC50) entry in assay [1] (vero) was “Not Active”; in assay [3] it was 22 µM; in assay [4], “Not Active”; in assay [5] (setting [9]) it was 130 µM. In assay [2], the MIC entry was “inactive”.

In the case of `CO[C@@H]1CC(=O)c2c(O)c(C)c3cc(C)oc3c2[C@@H]1O` [FUSARNAPHTHOQUINONE B], the MIC in assay [6] and in assay [7] was more than 200 µM each time.

Consider `COC1=CC(=O)c2c(O)c3c(c(O)c2C1=O)CC(C)(O)OC3` (stereo not given) [FUSARUBIN], for which the minimum inhibitory concentration (MIC) in assay [6] and in assay [7] was more than 200 µM each time. The concentration for half-maximal inhibition (IC50) was 79 µM in assay [1] (setting [8]), 9.8 µM in assay [3], “Not Active” in assay [4] and 14 µM in assay [5] (setting [9]). Besides, in assay [2], the MIC entry is “inactive”.

Turning to `NNC(=O)c1ccncc1` [ISONIAZID], the MIC in assay [2] was determined as 0.17 µM (≈ 0.0233 µg/mL).

Regarding `COC1=CC(=O)c2c(O)c(C)c(CC(C)=O)c(O)c2C1=O` [JAVANICIN], the IC50 in assay [1] (setting [8]) was determined as 170 µM; in assay [3], 13 µM; in assay [4] (setting [10]), 12 µM; in assay [5] (setting [9]) it was 5.7 µM. The MIC entry in assay [2] is “inactive”.

With `COC1=CC(=O)c2c(cc3c(c2O)C[C@@H](O)[C@@](C)(O)C3)C1=O` [NIGROSPORIN B], the IC50 in assay [1] (setting [8]) is 29 µM; in assay [3], 5.4 µM; in assay [4] (setting [10]), 13 µM; in assay [5] (setting [9]), 88 µM. This compound had a minimal inhibitory concentration (MIC) in assay [2] of 41 µM (≈ 12.5 µg/mL).
